Results collected from several papers.
Protocols differ between the studies behind these lines.
Mode: inhibitor
CDK2: Cyclin-dependent kinase 2 (CDK2, Homo sapiens, UniProt P24941)
PARP2: Poly [ADP-ribose] polymerase 2 (PARP2, Homo sapiens, UniProt Q9UGN5)

SMILES | target | test | conditions | IC50
CC(=O)C(=O)N(CC(C)C)NC(=O)[C@H](Cc1ccccc1)NC(=O)[C@H](CC(C)C)NC(=O)[C@H](CCc1ccccc1)NC(=O)OCc1ccccc1 | Cathepsin B (CTSB, Homo sapiens, UniProt P07858) | enzyme activity, fluorescence | pH 6 | 31.5 µM
Cc1n[nH]c2ccc3nc(-c4ccc(C(=O)NCCN(C)C)cc4)c4c(c3c12)CCC(F)(F)C4 | CDK2 | enzyme activity |  | 0.594 µM
O=c1[nH]c(=O)c(Cc2cccc(C(F)(F)F)c2)c([C@H]2CC[C@H](c3ccccc3)CC2)[nH]1 | Multidrug and toxin extrusion protein 1 (SLC47A1, Homo sapiens, UniProt Q96FL8) | transporter uptake |  | > 8 µM
CCNc1ccc(C(N)=O)cn1 | Nicotinamide N-methyltransferase (NNMT, Homo sapiens, UniProt P40261) | enzyme activity in cells |  | > 31.6 µM
O=c1[nH]c2c(nnn2Cc2ccc(C(F)(F)F)cc2)c2ccc(F)cc12 | PARP2 | enzyme activity |  | > 10 µM
CN(C)CCNC(=O)c1ccc(-c2nc3ccc4[nH]ncc4c3c3c2CC(C)(C)CC3)cc1 | CDK2 | enzyme activity |  | 0.145 µM
CCCCCn1nnc2c3ccc(F)cc3c(=O)[nH]c21 | PARP2 | enzyme activity |  | > 10 µM
CN(C)CCNC(=O)c1ccc(-c2nc3ccc4[nH]ncc4c3c3c2CC(F)(F)CC3)cc1 | CDK2 | enzyme activity |  | 0.109 µM
NC/C(=C\F)COc1cccc(Cn2c(=S)[nH]c(=O)c3[nH]cnc32)c1 | Sodium channel protein type 5 subunit alpha (SCN5A, Homo sapiens, UniProt Q14524) | ion current |  | > 100 µM
CC(=O)N1C(=O)NC(C)=C(C(=O)OCc2ccccc2)C1c1cccc([N+](=O)[O-])c1 (racemic) | Voltage-dependent L-type calcium channel subunit alpha-1C (Cacna1c, Rattus norvegicus, UniProt P22002) | ion current, patch clamp |  | 2.6 µM
Cc1ccc(Cn2nnc3c4ccc(F)cc4c(=O)[nH]c32)cc1 | PARP2 | enzyme activity |  | > 10 µM
Cn1cc(C2=C(c3cn(CCCSC(=N)N)c4ccccc34)C(=O)NC2=O)c2ccccc21 | Mitogen-activated protein kinase kinase kinase kinase 1 (MAP4K1, Homo sapiens, UniProt Q92918) | enzyme activity |  | 0.0544 µM
